What was measured:
Mus musculus [1] = assay: Compound was tested for its ability to enhance nonspecific resistance to expt. fungal infection in mice immunosuppressed with cyclophosphamide and infected with candida albicans at 3x 0.1 mg/kg/day; survival increase = 0/6; type: functional
Procedure, shortened: (§1)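 Groups of 10 mice in a controlled room. Test substance or vehicle (distilled water) was given ip on days 1, 3 and 5. Cyclophosphamide 30 mg/kg po was given on days 2, 4 and 6. One hour after the last cyclophosphamide dose, mice were challenged with C. albicans at a level set for 70–90% mortality within 10 days in vehicle controls. Survival over 10 days was scored as (treated − CP-only survivors)/(unsuppressed control − CP-only survivors).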

Mus musculus [2] = assay: Compound was tested for its ability to enhance nonspecific resistance to expt. fungal infection in mice immunosuppressed with cyclophosphamide and infected with candida albicans at 3x1 mg/kg/day; survival increase = 1/6; type: functional; procedure, shortened: as §1
Mus musculus [3] = assay: Compound was tested for its ability to enhance nonspecific resistance to expt. fungal infection in mice immunosuppressed with cyclophosphamide and infected with candida albicans at 3x10 mg/kg/day; survival increase = 0/6; type: functional; procedure, shortened: as §1
Mus musculus [4] = assay: Compound was tested for its ability to enhance nonspecific resistance to expt. fungal infection in mice immunosuppressed with cyclophosphamide and infected with candida albicans at 3x100 mg/kg/day; survival increase = 0/6; type: functional; procedure, shortened: as §1
Mus musculus [5] = assay: Compound was tested for its ability to enhance nonspecific resistance to expt. fungal infection in mice immunosuppressed with cyclophosphamide and infected with candida albicans at 3x10 mg/kg/day; survival increase = 2/6; type: functional; procedure, shortened: as §1
Mus musculus [6] = assay: Compound was tested for its ability to enhance nonspecific resistance to expt. fungal infection in mice immunosuppressed with cyclophosphamide and infected with candida albicans at 3x100 mg/kg/day; survival increase = 2/6; type: functional; procedure, shortened: as §1
Mus musculus [7] = assay: Compound was tested for its ability to enhance nonspecific resistance to expt. fungal infection in mice immunosuppressed with cyclophosphamide and infected with candida albicans at 3x100 mg/kg/day; survival increase = 1/6; type: functional; procedure, shortened: as §1
Mus musculus [8] = assay: Compound was tested for its ability to enhance nonspecific resistance to expt. fungal infection in mice immunosuppressed with cyclophosphamide and infected with candida albicans at 3x 0.1 mg/kg/day;survival increase = 0/6; type: functional; procedure, shortened: as §1
Mus musculus [9] = assay: Compound was tested for its ability to enhance nonspecific resistance to expt. fungal infection in mice immunosuppressed with cyclophosphamide and infected with candida albicans at 3x1 mg/kg/day; survival increase = 0/6; type: functional; procedure, shortened: as §1
Mus musculus [10] = species on record: Mus musculus; assay: Compound was tested for blast transformation ability of lymphocytes, stimulated in vitro with Concanavalin A expressed as amount of [3H]thymidine incorporated in lymphocyte DNA at 25 microg daily dose in mouse; type: functional
Procedure, shortened: (§2)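 Female HAN–NmRi mice (3–4 weeks, 17–20 g) got 1 mL thioglycolate ip, then the dose in 0.5 mL ip one hour later, repeated on days 2 and 3. On day 4, spleen lymphocytes were taken at 1 × 10^6/mL in RPMI 1640 with 10% FCS and stimulated with Con A at 16, 8 or 4 μg/mL for 2 days at 37 °C, 5% CO2. [3H]thymidine was then added for 16 h and counted by β-counter. Results are cpm, n = 5.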

Mus musculus [11] = species on record: Mus musculus; assay: Compound was tested for its effect on number of B-cells at 0.25 microg daily dose in mouse; type: functional, B-cell
Procedure, shortened: (§3)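 Female HAN–NmRi mice (3–4 weeks) got thioglycolate ip and the dose ip in 0.5 mL on days 1–3, and spleens were taken on day 4. B cells were stained with FITC goat anti-mouse IgG. T cells were stained with rat anti-Thy-1 and then FITC goat anti-rat Ig. Cells were counted by fluorescence microscopy and reported in millions as mean ± SEM with p values.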

Mus musculus [12] = species on record: Mus musculus; assay: Compound was tested for its effect on number of B-cells at 2.5 microg daily dose in mouse; type: functional, B-cell; procedure, shortened: as §3
Mus musculus [13] = species on record: Mus musculus; assay: Compound was tested for its effect on number of T cells at 25 microg daily dose in mouse; type: functional, T-cell; procedure, shortened: as §3
Mus musculus [14] = species on record: Mus musculus; assay: Compound was tested for its effect on number of peritoneal macrophages at 25 microg daily dose in mouse; type: functional
Procedure, shortened: (§4)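 Female HAN–NmRi mice got thioglycolate ip and the dose ip (0.5 mL) daily for 3 days. On day 4, peritoneal cells were washed out with ice-cold RPMI 1640. Macrophages were counted with trypan blue in a Neubauer chamber, excluding contaminating cells by morphology, and reported in millions as mean ± SEM.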

Mus musculus [15] = species on record: Mus musculus; assay: Compound was tested for immunomodulatory effect on macrophage activation with costimulation with PMA measured as UV absorption difference with test sample at 25 microg daily dose and blank/mg of cell protein in mouse; type: functional
Procedure, shortened: (§5)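 Female HAN–NmRi mice got thioglycolate ip plus the dose ip (0.5 mL) daily for 3 days and were killed on day 4. Peritoneal cells were washed out, erythrocytes lysed hypo-osmotically, and cells plated at 1.5 × 10^6/mL. They adhered for 2 h and nonadherent cells were rinsed off. Macrophages were given 160 μM ferricytochrome c in HBSS, with or without 200 nM PMA; the blank added 340 U/mL SOD. After 90 min at 37 °C, absorbance was read at […].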

Mus musculus [16] = species on record: Mus musculus; assay: Compound was tested for blast transformation ability of lymphocytes, stimulated in vitro with Concanavalin A expressed as amount of [3H]thymidine incorporated in lymphocyte DNA at 2.5 microg daily dose in mouse; type: functional; procedure, shortened: as §2
Mus musculus [17] = species on record: Mus musculus; assay: Compound was tested for immunomodulatory effect on macrophage activation with costimulation with PMA measured as UV absorption difference with test sample at 0.25 microg daily dose and blank/mg of cell protein in mouse; type: functional; procedure, shortened: as §5
Mus musculus [18] = species on record: Mus musculus; assay: Compound was tested for immunomodulatory effect on macrophage activation with costimulation with PMA measured as UV absorption difference with test sample at 2.5 microg daily dose and blank/mg of cell protein in mouse; type: functional; procedure, shortened: as §5
Mus musculus [19] = species on record: Mus musculus; assay: Compound was tested for its effect on number of T cells at 2.5 microg daily dose in mouse; type: functional, T-cell; procedure, shortened: as §3
Mus musculus [20] = species on record: Mus musculus; assay: Compound was tested for immunomodulatory effect on macrophage activation without costimulation with PMA measured as UV absorption difference with test sample at 2.5 microg daily dose and blank/mg of cell protein in mouse; type: functional; procedure, shortened: as §5
Mus musculus [21] = species on record: Mus musculus; assay: Compound was tested for its effect on number of total spleen cells at 2.5 microg daily dose in mouse; type: functional; procedure, shortened: as §3
Mus musculus [22] = species on record: Mus musculus; assay: Compound was tested for its effect on number of peritoneal macrophages at 2.5 microg daily dose in mouse; type: functional; procedure, shortened: as §4
Mus musculus [23] = species on record: Mus musculus; assay: Compound was tested for its effect on number of total spleen cells at 25 microg daily dose in mouse; type: functional; procedure, shortened: as §3
Mus musculus [24] = species on record: Mus musculus; assay: Compound was tested for its effect on number of total spleen cells at 0.25 microg daily dose in mouse; type: functional; procedure, shortened: as §3
Mus musculus [25] = species on record: Mus musculus; assay: Compound was tested for immunomodulatory effect on macrophage activation without costimulation with PMA measured as UV absorption difference with test sample at 25 microg daily dose and blank/mg of cell protein in mouse; type: functional; procedure, shortened: as §5
Mus musculus [26] = species on record: Mus musculus; assay: Compound was tested for immunomodulatory effect on macrophage activation without costimulation with PMA measured as UV absorption difference with test sample at 0.25 microg daily dose and blank/mg of cell protein in mouse; type: functional; procedure, shortened: as §5
Mus musculus [27] = species on record: Mus musculus; assay: Compound was tested for its effect on number of peritoneal macrophages at 0.25 microg daily dose in mouse; type: functional; procedure, shortened: as §4
Mus musculus [28] = species on record: Mus musculus; assay: Compound was tested for its effect on number of T cells at 0.25 microg daily dose in mouse; type: functional, T-cell; procedure, shortened: as §3
Mus musculus [29] = species on record: Mus musculus; assay: Compound was tested for its effect on number of B-cells at 25 microg daily dose in mouse; type: functional, B-cell; procedure, shortened: as §3
Mus musculus [30] = species on record: Mus musculus; assay: Compound was tested for blast transformation ability of lymphocytes, stimulated in vitro with Concanavalin A expressed as amount of [3H]-thymidine incorporated in lymphocyte DNA at 0.25 microg daily dose in mouse; type: functional; procedure, shortened: as §2
Mus musculus [31] = assay: Compound was tested for its ability to enhance nonspecific resistance to expt. fungal infection in mice immunosuppressed with cyclophosphamide and infected with candida albicans at 3x30 mg/kg/day; survival increase = 1/6; type: functional; procedure, shortened: as §1
Mus musculus [32] = assay: Compound was tested for its ability to enhance nonspecific resistance to expt. fungal infection in mice immunosuppressed with cyclophosphamide and infected with candida albicans at 3x10 mg/kg/day; survival increase = 1/6; type: functional; procedure, shortened: as §1
Mus musculus [33] = assay: Compound was tested for its ability to enhance nonspecific resistance to expt. fungal infection in mice immunosuppressed with cyclophosphamide and infected with candida albicans at 3x 0.1 mg/kg/day; survival increase = 2/6; type: functional; procedure, shortened: as §1
Mus musculus [34] = assay: Compound was tested for its ability to enhance nonspecific resistance to expt. fungal infection in mice immunosuppressed with cyclophosphamide and infected with candida albicans at 3x10 mg/kg/day; survival increase = 3/6; type: functional; procedure, shortened: as §1
Mus musculus [35] = assay: Compound was tested for its ability to enhance nonspecific resistance to expt. fungal infection in mice immunosuppressed with cyclophosphamide and infected with candida albicans at 3x100 mg/kg/day; survival increase = 3/6; type: functional; procedure, shortened: as §1
Mus musculus [36] = assay: Compound was tested for its ability to enhance nonspecific resistance to expt. fungal infection in mice immunosuppressed with cyclophosphamide and infected with candida albicans at 3x30 mg/kg/day; survival increase = 3/6; type: functional; procedure, shortened: as §1
Mus musculus [37] = assay: Compound was tested for its ability to enhance nonspecific resistance to expt. fungal infection in mice immunosuppressed with cyclophosphamide and infected with candida albicans at 3x1 mg/kg/day; survival increase = 2/6; type: functional; procedure, shortened: as §1
Mus musculus [38] = assay: Compound was tested for its ability to enhance nonspecific resistance to expt. fungal infection in mice immunosuppressed with cyclophosphamide and infected with candida albicans at 3x1 mg/kg/day; survival increase = 3/6; type: functional; procedure, shortened: as §1
Mus musculus [39] = assay: Compound was tested for its ability to enhance nonspecific resistance to expt. fungal infection in mice immunosuppressed with cyclophosphamide and infected with candida albicans at 3x 0.1 mg/kg/day; survival increase = 3/6; type: functional; procedure, shortened: as §1

CC(=O)N[C@@H]1CCCC[C@H]1OCC(=O)N[C@@H](C)C(=O)N[C@H](CCC(=O)O)C(N)=O
Survival increase (Mus musculus [1]): 0
Survival increase (Mus musculus [2]): 1
Survival increase (Mus musculus [3]): 0
Survival increase (Mus musculus [4]): 0

CC(=O)N[C@H]1CCCC[C@@H]1OCC(=O)N[C@@H](C)C(=O)N[C@H](CCC(=O)O)C(=O)O
Survival increase (Mus musculus [1]): 0
Survival increase (Mus musculus [5]): 2
Survival increase (Mus musculus [2]): 1
Survival increase (Mus musculus [6]): 2

CC(=O)N[C@H]1CCCC[C@@H]1OCC(=O)N[C@@H](C)C(=O)N[C@H](CCC(=O)O)C(N)=O
Survival increase (Mus musculus [7]): 1
Survival increase (Mus musculus [3]): 0
Survival increase (Mus musculus [8]): 0
Survival increase (Mus musculus [9]): 0

CC(=O)NC1CCCCC1OCC(=O)N[C@@H](C)C(=O)N[C@H](CCC(=O)O)C(=O)O (stereo partly drawn)
Amount of [3H]thymidine (Mus musculus [10]): 25990 c.p.m.
Number (Mus musculus [11]): 18.42 millions
Number (Mus musculus [12]): 23.76 millions
Number (Mus musculus [13]): 9.72 millions
Number (Mus musculus [14]): 0.92 millions
Macrophage activation (Mus musculus [15]): 1709
Amount of [3H]thymidine (Mus musculus [16]): 16830 c.p.m.
Macrophage activation (Mus musculus [17]): 1298
Macrophage activation (Mus musculus [18]): 1494
Number (Mus musculus [19]): 12.88 millions
Macrophage activation (Mus musculus [20]): 431
Number (Mus musculus [21]): 8.14 millions
Number (Mus musculus [22]): 2.87 millions
Number (Mus musculus [23]): 9.93 millions
Number (Mus musculus [24]): 5.66 millions
Macrophage activation (Mus musculus [25]): 489
Macrophage activation (Mus musculus [26]): 237
Number (Mus musculus [27]): 2.58 millions
Number (Mus musculus [28]): 11.7 millions
Number (Mus musculus [29]): 20.5 millions
Amount of [3H]thymidine (Mus musculus [30]): 10780 c.p.m.

CCCCCC(=O)NC1CCCCC1OCC(=O)N[C@@H](C)C(=O)N[C@H](CCC(=O)O)C(N)=O (stereo partly drawn)
Survival increase (Mus musculus [31]): 1
Survival increase (Mus musculus [1]): 0
Survival increase (Mus musculus [32]): 1
Survival increase (Mus musculus [9]): 0

CC(=O)N[C@@H]1CCCC[C@H]1OCC(=O)N[C@@H](C)C(=O)N[C@H](CCC(=O)O)C(=O)O
Survival increase (Mus musculus [33]): 2
Survival increase (Mus musculus [34]): 3
Survival increase (Mus musculus [2]): 1
Survival increase (Mus musculus [35]): 3

C[C@H](NC(=O)C1(C)OC2(C)CCCCC2(C)NC1=O)C(=O)N[C@H](CCC(=O)O)C(=O)O (stereo partly drawn)
Survival increase (Mus musculus [1]): 0
Survival increase (Mus musculus [3]): 0
Survival increase (Mus musculus [9]): 0
Survival increase (Mus musculus [6]): 2

CCCCCCCCCCCC(=O)NC1CCCCC1OCC(=O)N[C@@H](C)C(=O)N[C@H](CCC(=O)O)C(N)=O (stereo partly drawn)
Survival increase (Mus musculus [1]): 0
Survival increase (Mus musculus [34]): 3
Survival increase (Mus musculus [36]): 3
Survival increase (Mus musculus [37]): 2

CC(C)(N1CC1C#N)N1CC1C(N)=O (stereo not drawn) [AZIMEXON]
Survival increase (Mus musculus [38]): 3
Survival increase (Mus musculus [34]): 3
Survival increase (Mus musculus [39]): 3
Survival increase (Mus musculus [35]): 3
